NadD inh: blocks S. aureus nicotinate mononucleotide adenylyltransferase; purified NadD enzyme, colorimetric absorbance read-out; inhibition, % at 20 µM; hit rate 0.78% among 360,000; AID 602399; in the data active = inhibition above about 26%
Scp-1 inhibitor: Scp-1 (human) phosphatase inhibition | Q9GZU7 | Recombinant Scp1, phosphopeptide, malachite green phosphate absorbance | inhibition, % at 20 µM | hit rate 0.88% among 340,000 | AID 493091;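 active = inhibition above about 50% at 20 µM, limit read from the data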;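 note: plate controls were DMSO wells with enzyme for no effect and wells lacking enzyme for full effect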
Target sequence (Q9GZU7 76-261 limits assumed): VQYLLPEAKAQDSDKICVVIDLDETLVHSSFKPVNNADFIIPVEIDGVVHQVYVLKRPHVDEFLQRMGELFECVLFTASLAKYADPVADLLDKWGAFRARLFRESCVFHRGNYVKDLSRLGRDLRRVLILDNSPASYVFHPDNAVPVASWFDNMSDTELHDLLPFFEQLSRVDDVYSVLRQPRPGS
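assay system = SCP-1 phosphatase catalytic domain, residues 76-261 | buffer or medium = 50 mM Tris acetate pH 5.5, 0.005% Tween-20, 10 mM MgCl2 | incubation = enzyme reaction 45 min at room temperature, colour 5 min, stabilisation 30 min | signal = Phosphate-binding colour reagent, absorbance read at 630 nm | measure = % inhibition at 20 µM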
STEP inh: blocks human striatal-enriched tyrosine phosphatase. P54829. recombinant STEP, OMFP fluorogenic substrate, fluorescence. inhibition, % at 20 µM. hit rate 0.25% among 360,000;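 active = inhibition at 20 µM, scaled per plate between control wells, above about 37%, limit read from the data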;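 note: 0% = DMSO with enzyme and substrate and 100% = substrate only without enzyme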
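System: STEP phosphatase, cell-free reaction; Buffer or medium: Bis-Tris pH 6.0 buffer with DTT, detergent; Incubation: 20 min at room temperature, dark; Measured by: fluorescence, 480/540 nm.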
rCAG RNA binder: r(CAG) repeat RNA binding; TO-PRO-1 dye displacement fluorescence; inhibition, % at 3 µM; hit rate 1.3% among 370,000;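 active = inhibition above the plate cutoff, the mean of all test compounds on that plate plus 3 SD, cut at about 35% in these data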;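 note: 0% = DMSO alone and 100% = 100 µM mitoxantrone as full dye displacement; higher means more dye released from RNA so lower well fluorescence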
LMPTP inh: blocks human LMPTP phosphatase | recombinant LMPTP-A, OMFP fluorogenic substrate, fluorescence intensity | inhibition, % at 20 µM | hit rate 0.22% among 360,000;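 active = compounds that cut the enzyme signal by at least half of the control window in the single-dose screen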;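 note: plate controls were DMSO wells with enzyme plus substrate for no effect and substrate without enzyme for full effect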
Target sequence (P24666 whole entry, looked up): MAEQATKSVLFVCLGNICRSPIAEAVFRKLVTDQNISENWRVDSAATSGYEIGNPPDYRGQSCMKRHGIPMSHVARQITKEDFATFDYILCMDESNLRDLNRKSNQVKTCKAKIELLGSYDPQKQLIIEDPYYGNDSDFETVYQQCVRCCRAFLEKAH
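Test system: LMPTP-A, protein tyrosine phosphatase of low molecular weight; Input: 0.625 nM enzyme; Incubation: 50 min dark incubation at room temperature; Signal: endpoint fluorescence intensity from OMFP dephosphorylation; Read-out basis: % inhibition versus control wells.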
rCAG bind conf: r(CAG) RNA repeat binding, confirmation. shares compounds with rCAG RNA binder. AID 652065. hit rate 70% among 4,300. inhibition, % at 3 µM. TO-PRO-1 dye displacement fluorescence;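 active = inhibition above a per-plate cutoff, the mean inhibition of sample wells plus 3 SD, cut at about 35% in these data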;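 note: loss of TO-PRO-1 fluorescence as compound displaces dye from 1x1 AA loop RNA; 0% = DMSO only wells and 100% = 100 µM mitoxantrone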
dCAG dye counter: disrupts DNA CAG TO-PRO-1 complex, flagging rCAG hits; shares compounds with rCAG RNA binder; d(CAG) DNA oligo TO-PRO-1 dye displacement, fluorescence; inhibition, % at 3 µM; hit rate 94% among 4,300;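 active = inhibition above its plate's cutoff, the mean test-well inhibition plus 3 SD, cut at about 4.8% in these data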;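 note: 0% = DNA dye mix with DMSO and 100% = 100 µM mitoxantrone; hits displace the dye from DNA and so lower well fluorescence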
DNA CAG DR: disrupts DNA CAG TO-PRO-1 complex in dose response; shares compounds with rCAG RNA binder; DNA CAG/GTC duplex TO-PRO-1 dye displacement fluorescence; IC50, µM; hit rate 20% among 250; in the data active = IC50 below about 10 µM
Active calls of the source: *. Hits are enriched below; roughly 2.6% of the tested compounds scored in any of these assays.

`Cc1ccc(-c2nc3ccc(Cl)cn3c2Cc2cccc(F)c2)cc1` gave NadD inh 4, STEP inh 4, rCAG RNA binder 38*, LMPTP inh 4, rCAG bind conf 3 and dCAG dye counter 3.
For COc1ccc(Br)cc1C1CC(=O)N2CN(Cc3ccccc3)CSC2=C1C#N (centres undefined) the results were NadD inh 12, Scp-1 inhibitor -12, STEP inh 46*, rCAG RNA binder 38*, LMPTP inh 10, rCAG bind conf 30 and dCAG dye counter 13*.
For COc1ccc(-c2nnc(SCC(=O)Nc3cccc4ccccc34)n2Cc2ccco2)cc1 the results were rCAG RNA binder 9.
Screening O=S(=O)(N/N=C/c1ccc(Cl)cc1)c1ccc(Cc2ncc(C(F)(F)F)cc2Cl)s1 returned NadD inh 24, Scp-1 inhibitor -9, STEP inh 2, rCAG RNA binder 45*, LMPTP inh 4, rCAG bind conf 65* and dCAG dye counter 26*.
`Cc1ccc(-n2c(=S)sc3c(=O)n(-c4ccccc4F)c(SCC(=O)O)nc32)cc1C` gave NadD inh 0, Scp-1 inhibitor -4, STEP inh 0, rCAG RNA binder 47*, LMPTP inh 1, rCAG bind conf 46* and dCAG dye counter 13*.
CCCc1cc(=O)n2[nH]c(NCc3ccc(OC)c(OC)c3)nc2n1 was read as NadD inh 5, Scp-1 inhibitor -9, STEP inh -2, rCAG RNA binder 1 and LMPTP inh 1.
Cc1ccccc1C(=O)Nc1ccc(S(=O)(=O)Nc2onc(C)c2C)cc1 was read as NadD inh -1, Scp-1 inhibitor -8, STEP inh 0, rCAG RNA binder 5 and LMPTP inh -1.
`COC(=O)Cn1c(=O)c2c(n(Cc3ccccc3)c1=O)N/C(=C/c1ccc(OC)cc1)C2=O` gave NadD inh 9, Scp-1 inhibitor 14, STEP inh -3, rCAG RNA binder 75*, LMPTP inh 0, rCAG bind conf 79*, dCAG dye counter 34* and DNA CAG DR 4*.
Screening Cc1ccccc1-c1cc(C(=O)Nc2sc(C)c(C)c2C(N)=O)c2ccccc2n1 returned NadD inh 20, Scp-1 inhibitor -8, STEP inh 5, rCAG RNA binder 19 and LMPTP inh 3.
For CC1CCN(c2ccc(C(=O)O)cc2NS(=O)(=O)c2cccc3cccnc23)CC1 the results were rCAG RNA binder 36*, rCAG bind conf 30 and dCAG dye counter 7.2*.
Screening Cc1cc(C)cc(Nc2nc3ccccc3c(=O)[nH]2)c1 returned NadD inh 2, Scp-1 inhibitor -3, STEP inh 1, rCAG RNA binder 41*, LMPTP inh 1, rCAG bind conf 14 and dCAG dye counter 16*.
Screening Cc1ccc(-n2c(SCC(=O)Nc3ccc4cn[nH]c4c3)nnc2-c2ccccc2)cc1 returned rCAG RNA binder 6.
CCOc1ccc(NC(=O)c2cc(-c3ccc(Cl)cc3)nc3ccccc23)cc1 was read as rCAG RNA binder 5.
For C#CCNC(=O)C[C@@H]1C(=O)N2CCCC3=C2[C@@]1(C(=O)OCC)CCC3 the results were rCAG RNA binder 35*, rCAG bind conf 0 and dCAG dye counter -1.
`Cc1[nH]n(-c2ncc(-c3ccccc3)s2)c(=O)c1C(c1ccc(Br)cc1)C(C#N)C#N` (centres undefined) gave NadD inh 23, Scp-1 inhibitor -1, STEP inh 4, rCAG RNA binder 57*, LMPTP inh 3, rCAG bind conf 80* and dCAG dye counter 50*.
For COC(=O)C1=C(C)N(C)C(=NCc2cccc(C(F)(F)F)c2)NC1c1ccc(F)cc1 (centres undefined) the results were rCAG RNA binder 8.
Screening CCn1c(C)c(/C=N/Nc2nc3ccccc3s2)c2ccccc21 returned NadD inh 17, Scp-1 inhibitor 5, STEP inh -3, rCAG RNA binder 47*, LMPTP inh 4, rCAG bind conf 32 and dCAG dye counter 15*.
`O=C(Nc1nnc(-c2ccc3c(c2)CCCC3)o1)c1c(F)cccc1F` gave NadD inh 15, Scp-1 inhibitor -4, STEP inh 2, rCAG RNA binder 25 and LMPTP inh 0.
Screening CCOc1cccc(SCc2noc(C(=O)NCCOC)c2C(=O)O)c1 returned NadD inh -3, Scp-1 inhibitor -5, STEP inh 2, rCAG RNA binder 13 and LMPTP inh 0.
Screening Fc1cccc(Cc2c(-c3cccc(Br)c3)nc3ccc(Br)cn23)c1 returned NadD inh 17, STEP inh -2, rCAG RNA binder 55*, LMPTP inh 2, rCAG bind conf 7 and dCAG dye counter 4.
For CN(C)CCCNc1c2ccccc2nc2ccccc12 the results were NadD inh -2, Scp-1 inhibitor -4, STEP inh 2, rCAG RNA binder 2 and LMPTP inh 44.
Cc1onc(-c2ccccc2)c1C(=O)NC(=S)NNC(=O)c1cc(-c2ccc(F)cc2)n[nH]1 was read as NadD inh 18, Scp-1 inhibitor -15, STEP inh 5, rCAG RNA binder 68*, LMPTP inh 2, rCAG bind conf 71*, dCAG dye counter 31* and DNA CAG DR >30.
Screening N#Cc1c(SCC(=O)Nc2nccs2)sc2c(O)cc(=O)[nH]c12 returned NadD inh 11, Scp-1 inhibitor 68*, STEP inh 34, rCAG RNA binder 71*, LMPTP inh 31, rCAG bind conf 52* and dCAG dye counter 24*.
For CCn1ncc(-c2csc(N)n2)c1C the results were NadD inh -2, Scp-1 inhibitor -14, STEP inh -4, rCAG RNA binder -2 and LMPTP inh -1.
Screening Brc1ccc(-c2nn3c(-c4ccccc4)nnc3s2)cc1 returned rCAG RNA binder 7.
`CC(C)NC(=O)c1onc(CSc2cccc3ccccc23)c1C(=O)O` gave NadD inh -1, Scp-1 inhibitor -4, STEP inh 2, rCAG RNA binder 36*, LMPTP inh 0, rCAG bind conf 30 and dCAG dye counter 7.2*.
`C=CCNC(=O)CN(C(=O)Cc1ccc(Cl)cc1)c1cccc(Br)c1` gave rCAG RNA binder 2.

Source: PubChem BioAssay (several laboratories)
